Test results: ChEMBL document CHEMBL1649441, “Potency and bactericidal activity of iclaprim against recent clinical gram-positive isolates” (2009)
In brackets after ≈: the same amount, converted by molar mass.

Columns and labels:
Type in all cases: functional
Enterococcus faecalis [1] = assay: Antibacterial activity against Enterococcus faecalis assessed as inhibition of bacterial growth at 0.5 ug/ml by CLSI broth microdilution method
How it was run: (§1)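 Clinical isolates from skin/soft tissue, bloodstream and respiratory specimens were tested by broth microdilution per CLSI M7-A7 and M100-S18, with quality controls. Values are the number of isolates inhibited at each concentration, or MIC / percent susceptible. Highest concentration tested was 8 µg/ml for iclaprim and trimethoprim-sulfamethoxazole, and 64 µg/ml for trimethoprim.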

Enterococcus faecium [2] = assay: Antibacterial activity against Enterococcus faecium assessed as inhibition of bacterial growth at 0.03 ug/ml by CLSI broth microdilution method; how it was run: as §1
Staphylococcus aureus [3] = assay: Antibacterial activity against Methicillin-sensitive Staphylococcus aureus by CLSI broth microdilution method
[4] = system: Streptococcus sp. 'group B'; assay: Antibacterial activity against Beta-hemolytic Streptococcus group B assessed as inhibition of bacterial growth at 0.5 ug/ml by CLSI broth microdilution method; how it was run: as §1
Staphylococcus aureus [5] = assay: Antibacterial activity against Methicillin-resistant Staphylococcus aureus assessed as inhibition of bacterial growth at 2 ug/ml by CLSI broth microdilution method
How it was run: (§2)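 Recent clinical isolates from skin/soft tissue, bloodstream and respiratory specimens. Tested by broth microdilution per CLSI M7-A7 and M100-S18, with the appropriate quality controls. The thymidine content of the test medium was assessed to rule out artifactual inhibition.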

[6] = system: Streptococcus sp. 'group A'; assay: (§3) Antibacterial activity against Beta-hemolytic Streptococcus group A assessed as inhibition of bacterial growth at […] by CLSI broth microdilution method
[7] = system: Streptococcus sp. 'group A'; assay: Antibacterial activity against Beta-hemolytic Streptococcus group A assessed as inhibition of bacterial growth at 0.03 ug/ml by CLSI broth microdilution method; how it was run: as §1
[8] = system: Streptococcus sp. 'group B'; assay: (§4) Antibacterial activity against Beta-hemolytic Streptococcus group B assessed as inhibition of bacterial growth at […] by CLSI broth microdilution method
[9] = system: Streptococcus sp. 'group A'; assay: Antibacterial activity against Beta-hemolytic Streptococcus group A assessed as inhibition of bacterial growth at 8 ug/ml by CLSI broth microdilution method; how it was run: as §1
Enterococcus faecalis [10] = assay: Antibacterial activity against Enterococcus faecalis assessed as inhibition of bacterial growth at […] by CLSI broth microdilution method; further: tested at 0.25 µg/mL
Staphylococcus aureus [11] = assay: Antibacterial activity against Methicillin-resistant Staphylococcus aureus assessed as inhibition of bacterial growth at 0.5 ug/ml by CLSI broth microdilution method; how it was run: as §2
Enterococcus faecalis [12] = assay: Antibacterial activity against Enterococcus faecalis assessed as inhibition of bacterial growth at >8 ug/ml by CLSI broth microdilution method; how it was run: as §1
[13] = system: Streptococcus sp. 'group B'; assay: as §4; remark: listed apart in the source
Enterococcus faecalis [14] = assay: Antibacterial activity against Enterococcus faecalis assessed as inhibition of bacterial growth at 4 ug/ml by CLSI broth microdilution method; how it was run: as §1
[15] = system: Streptococcus sp. 'group B'; assay: Antibacterial activity against Beta-hemolytic Streptococcus group B assessed as inhibition of bacterial growth at 2 ug/ml by CLSI broth microdilution method; how it was run: as §1
Staphylococcus aureus [16] = assay: Antibacterial activity against Methicillin-resistant Staphylococcus aureus assessed as inhibition of bacterial growth at […] by CLSI broth microdilution method
Enterococcus faecium [17] = assay: Antibacterial activity against Enterococcus faecium assessed as inhibition of bacterial growth at […] by CLSI broth microdilution method; further: tested at 0.25 µg/mL
[18] = system: Streptococcus sp. 'group B'; assay: Antibacterial activity against Beta-hemolytic Streptococcus group B assessed as inhibition of bacterial growth at 8 ug/ml by CLSI broth microdilution method; how it was run: as §1
[19] = system: Streptococcus sp. 'group A'; assay: Antibacterial activity against Beta-hemolytic Streptococcus group A assessed as inhibition of bacterial growth at 2 ug/ml by CLSI broth microdilution method; how it was run: as §1
Staphylococcus aureus [20] = assay: (§5) Antibacterial activity against Methicillin-sensitive Staphylococcus aureus assessed as inhibition of bacterial growth at […] by CLSI broth microdilution method; set-up: Activity: scale not given: the % may be the effect or the level left
Enterococcus faecalis [21] = assay: Antibacterial activity against Enterococcus faecalis assessed as inhibition of bacterial growth at 0.06 ug/ml by CLSI broth microdilution method; how it was run: as §1
Enterococcus faecium [22] = assay: Antibacterial activity against Enterococcus faecium assessed as inhibition of bacterial growth at 0.06 ug/ml by CLSI broth microdilution method; how it was run: as §1
[23] = system: Streptococcus sp. 'group B'; assay: Antibacterial activity against Beta-hemolytic Streptococcus group B assessed as inhibition of bacterial growth at 0.06 ug/ml by CLSI broth microdilution method; how it was run: as §1
Staphylococcus aureus [24] = assay: Antibacterial activity against Methicillin-sensitive Staphylococcus aureus assessed as inhibition of bacterial growth at 0.5 ug/ml by CLSI broth microdilution method
[25] = system: Streptococcus sp. 'group A'; assay: Antibacterial activity against Beta-hemolytic Streptococcus group A assessed as inhibition of bacterial growth at 0.5 ug/ml by CLSI broth microdilution method; how it was run: as §1
Staphylococcus aureus [26] = assay: Antibacterial activity against Methicillin-sensitive Staphylococcus aureus assessed as inhibition of bacterial growth at 8 ug/ml by CLSI broth microdilution method; how it was run: as §2
Staphylococcus aureus [27] = assay: Antibacterial activity against Methicillin-resistant Staphylococcus aureus by CLSI broth microdilution method
Enterococcus faecalis [28] = assay: Antibacterial activity against Enterococcus faecalis assessed as inhibition of bacterial growth at 1 ug/ml by CLSI broth microdilution method; how it was run: as §1
Staphylococcus aureus [29] = assay: Antibacterial activity against Methicillin-resistant Staphylococcus aureus assessed as inhibition of bacterial growth at 4 ug/ml by CLSI broth microdilution method; how it was run: as §2
Staphylococcus aureus [30] = assay: Antibacterial activity against Methicillin-sensitive Staphylococcus aureus assessed as inhibition of bacterial growth at 0.03 ug/ml by CLSI broth microdilution method; set-up: Activity: scale not given: the % may be the effect or the level left; how it was run: as §2
Enterococcus faecium [31] = assay: Antibacterial activity against Enterococcus faecium assessed as inhibition of bacterial growth at 8 ug/ml by CLSI broth microdilution method
[32] = system: Streptococcus sp. 'group B'; assay: Antibacterial activity against Beta-hemolytic Streptococcus group B assessed as inhibition of bacterial growth at 1 ug/ml by CLSI broth microdilution method; how it was run: as §1
Staphylococcus aureus [33] = assay: as §5; set-up: Activity: scale not given: the % may be the effect or the level left; remark: listed apart in the source
Enterococcus faecalis [34] = assay: Antibacterial activity against Enterococcus faecalis assessed as inhibition of bacterial growth at 8 ug/ml by CLSI broth microdilution method; how it was run: as §1
Staphylococcus aureus [35] = assay: Antibacterial activity against Methicillin-resistant Staphylococcus aureus assessed as inhibition of bacterial growth at 1 ug/ml by CLSI broth microdilution method; how it was run: as §2
Enterococcus faecium [36] = assay: Antibacterial activity against Enterococcus faecium assessed as inhibition of bacterial growth at 1 ug/ml by CLSI broth microdilution method
[37] = system: Streptococcus sp. 'group A'; assay: as §3; remark: listed apart in the source
Enterococcus faecalis [38] = assay: Antibacterial activity against Enterococcus faecalis assessed as inhibition of bacterial growth at 0.03 ug/ml by CLSI broth microdilution method; how it was run: as §1
Staphylococcus aureus [39] = assay: Antibacterial activity against Methicillin-sensitive Staphylococcus aureus assessed as inhibition of bacterial growth at 1 ug/ml by CLSI broth microdilution method
[40] = system: Streptococcus sp. 'group A'; assay: Antibacterial activity against Beta-hemolytic Streptococcus group A assessed as inhibition of bacterial growth at 4 ug/ml by CLSI broth microdilution method; how it was run: as §1
Staphylococcus aureus [41] = assay: Antibacterial activity against Methicillin-sensitive Staphylococcus aureus assessed as inhibition of bacterial growth at 0.06 ug/ml by CLSI broth microdilution method; set-up: Activity: scale not given: the % may be the effect or the level left
Enterococcus faecium [42] = assay: Antibacterial activity against Enterococcus faecium assessed as inhibition of bacterial growth at 2 ug/ml by CLSI broth microdilution method
Staphylococcus aureus [43] = assay: Antibacterial activity against Methicillin-resistant Staphylococcus aureus assessed as inhibition of bacterial growth at 0.06 ug/ml by CLSI broth microdilution method; how it was run: as §2

COc1cc(Cc2cnc(N)nc2N)c2c(c1OC)OC(C1CC1)C=C2 (stereo not given)
inhibition at 0.5 µg/mL (Enterococcus faecalis [1]): 70.6% | inhibition at 0.03 µg/mL (Enterococcus faecium [2]): 37.6% | MIC50 (Staphylococcus aureus [3]): 0.06 µg/mL (≈ 0.169 µM) | MIC90 (Staphylococcus aureus [3]): 0.12 µg/mL (≈ 0.339 µM) | inhibition at 0.5 µg/mL [4]: 100% | inhibition at 2 µg/mL (Staphylococcus aureus [5]): 94.6% | inhibition at […] [6]: 100% | inhibition at 0.03 µg/mL [7]: 94.9% | inhibition at […] [8]: 91.2% | inhibition at 8 µg/mL [9]: 100% | inhibition at […] (Enterococcus faecalis [10]): 70.6% | inhibition at 0.5 µg/mL (Staphylococcus aureus [11]): 92.9% | inhibition (INH) (Enterococcus faecalis [12]): 100% | inhibition at […] [13]: 55.4% | inhibition at 4 µg/mL (Enterococcus faecalis [14]): 96.8% | inhibition at 2 µg/mL [15]: 100% | inhibition at […] (Staphylococcus aureus [16]): 91.1% | inhibition at […] (Enterococcus faecium [17]): 38.3% | inhibition at 8 µg/mL [18]: 100% | inhibition at 2 µg/mL [19]: 100% | inhibition at […] (Staphylococcus aureus [20]; Staphylococcus aureus): 95.6% | inhibition at 0.06 µg/mL (Enterococcus faecalis [21]): 67.1% | inhibition at 0.06 µg/mL (Enterococcus faecium [22]): 37.6% | inhibition at 0.06 µg/mL [23]: 5.4% | inhibition at 0.5 µg/mL (Staphylococcus aureus [24]): 98.6% | inhibition at 0.5 µg/mL [25]: 100% | inhibition at 8 µg/mL (Staphylococcus aureus [26]): 100% | MIC50 (Staphylococcus aureus [27]): 0.06 µg/mL (≈ 0.169 µM) | MIC90 (Staphylococcus aureus [27]): 0.12 µg/mL (≈ 0.339 µM) | inhibition at 1 µg/mL (Enterococcus faecalis [28]): 71% | inhibition at 4 µg/mL (Staphylococcus aureus [29]): 97.9% | inhibition at 0.03 µg/mL (Staphylococcus aureus [30]; Staphylococcus aureus): 6.1% | inhibition at 8 µg/mL (Enterococcus faecium [31]): 75.6% | inhibition at 1 µg/mL [32]: 100% | inhibition at […] (Staphylococcus aureus [33]; Staphylococcus aureus): 98.5% | inhibition at 8 µg/mL (Enterococcus faecalis [34]): 1.9% | inhibition at 1 µg/mL (Staphylococcus aureus [35]): 93.8% | inhibition at 1 µg/mL (Enterococcus faecium [36]): 42.2% | inhibition at […] [37]: 100% | inhibition at 0.03 µg/mL (Enterococcus faecalis [38]): 63.9% | inhibition at 1 µg/mL (Staphylococcus aureus [39]): 98.7% | inhibition at 4 µg/mL [40]: 100% | inhibition at 0.06 µg/mL (Staphylococcus aureus [41]; Staphylococcus aureus): 58.8% | inhibition at 2 µg/mL (Enterococcus faecium [42]): 58.1% | inhibition at 0.06 µg/mL (Staphylococcus aureus [43]): 69.6%

COc1cc(Cc2cnc(N)nc2N)cc(OC)c1OC [TRIMETHOPRIM]
inhibition at 0.5 µg/mL (Enterococcus faecalis [1]): 62.9% | inhibition at 0.03 µg/mL (Enterococcus faecium [2]): 13.9% | MIC50 (Staphylococcus aureus [3]): 1 µg/mL (≈ 3.44 µM) | MIC90 (Staphylococcus aureus [3]): 1 µg/mL (≈ 3.44 µM) | inhibition at 0.5 µg/mL [4]: 5.9% | inhibition at 2 µg/mL (Staphylococcus aureus [5]): 92.1% | inhibition at […] [6]: 45.9% | inhibition at 0.03 µg/mL [7]: 0.8% | inhibition at […] [8]: 0.5% | inhibition at 8 µg/mL [9]: 100% | inhibition at […] (Enterococcus faecalis [10]): 56.5% | inhibition at 0.5 µg/mL (Staphylococcus aureus [11]): 47.7% | inhibition (INH) (Enterococcus faecalis [12]): 100% | inhibition at […] [13]: 0% | inhibition at 4 µg/mL (Enterococcus faecalis [14]): 70% | inhibition at 2 µg/mL [15]: 89.2% | inhibition at […] (Staphylococcus aureus [16]): 0.2% | inhibition at […] (Enterococcus faecium [17]): 37.3% | inhibition at 8 µg/mL [18]: 100% | inhibition at 2 µg/mL [19]: 100% | Activity (Staphylococcus aureus [20]): 0.3% | inhibition at 0.06 µg/mL (Enterococcus faecalis [21]): 4.2% | inhibition at 0.06 µg/mL (Enterococcus faecium [22]): 30.4% | inhibition at 0.06 µg/mL [23]: 0% | inhibition at 0.5 µg/mL (Staphylococcus aureus [24]): 34.3% | inhibition at 0.5 µg/mL [25]: 98.5% | inhibition at 8 µg/mL (Staphylococcus aureus [26]): 98.7% | MIC50 (Staphylococcus aureus [27]): 1 µg/mL (≈ 3.44 µM) | MIC90 (Staphylococcus aureus [27]): 2 µg/mL (≈ 6.89 µM) | inhibition at 1 µg/mL (Enterococcus faecalis [28]): 64.5% | inhibition at 4 µg/mL (Staphylococcus aureus [29]): 92.5% | Activity (Staphylococcus aureus [30]): 0% | inhibition at 8 µg/mL (Enterococcus faecium [31]): 41.6% | inhibition at 1 µg/mL [32]: 51% | Activity (Staphylococcus aureus [33]): 2.4% | inhibition at 8 µg/mL (Enterococcus faecalis [34]): 70.6% | inhibition at 1 µg/mL (Staphylococcus aureus [35]): 88.5% | inhibition at 1 µg/mL (Enterococcus faecium [36]): 38% | inhibition at […] [37]: 84.6% | inhibition at 0.03 µg/mL (Enterococcus faecalis [38]): 0.6% | inhibition at 1 µg/mL (Staphylococcus aureus [39]): 90.2% | inhibition at 4 µg/mL [40]: 100% | Activity (Staphylococcus aureus [41]): 0.1% | inhibition at 2 µg/mL (Enterococcus faecium [42]): 38.3% | inhibition at 0.06 µg/mL (Staphylococcus aureus [43]): < 0.1%
